Here are results for 31 compounds from PubChem BioAssay AID652011 (Sanford-Burnham Center for Chemical Genomics, 2013).

Values joined by “and” are separate entries in the source; they are usually repeats but may differ in a detail not shown here. Identical values can stand only once.

Sequence of Endothelial PAS domain-containing protein 1 (Homo sapiens) (Q99814 whole entry, looked up, the tested form may be a part): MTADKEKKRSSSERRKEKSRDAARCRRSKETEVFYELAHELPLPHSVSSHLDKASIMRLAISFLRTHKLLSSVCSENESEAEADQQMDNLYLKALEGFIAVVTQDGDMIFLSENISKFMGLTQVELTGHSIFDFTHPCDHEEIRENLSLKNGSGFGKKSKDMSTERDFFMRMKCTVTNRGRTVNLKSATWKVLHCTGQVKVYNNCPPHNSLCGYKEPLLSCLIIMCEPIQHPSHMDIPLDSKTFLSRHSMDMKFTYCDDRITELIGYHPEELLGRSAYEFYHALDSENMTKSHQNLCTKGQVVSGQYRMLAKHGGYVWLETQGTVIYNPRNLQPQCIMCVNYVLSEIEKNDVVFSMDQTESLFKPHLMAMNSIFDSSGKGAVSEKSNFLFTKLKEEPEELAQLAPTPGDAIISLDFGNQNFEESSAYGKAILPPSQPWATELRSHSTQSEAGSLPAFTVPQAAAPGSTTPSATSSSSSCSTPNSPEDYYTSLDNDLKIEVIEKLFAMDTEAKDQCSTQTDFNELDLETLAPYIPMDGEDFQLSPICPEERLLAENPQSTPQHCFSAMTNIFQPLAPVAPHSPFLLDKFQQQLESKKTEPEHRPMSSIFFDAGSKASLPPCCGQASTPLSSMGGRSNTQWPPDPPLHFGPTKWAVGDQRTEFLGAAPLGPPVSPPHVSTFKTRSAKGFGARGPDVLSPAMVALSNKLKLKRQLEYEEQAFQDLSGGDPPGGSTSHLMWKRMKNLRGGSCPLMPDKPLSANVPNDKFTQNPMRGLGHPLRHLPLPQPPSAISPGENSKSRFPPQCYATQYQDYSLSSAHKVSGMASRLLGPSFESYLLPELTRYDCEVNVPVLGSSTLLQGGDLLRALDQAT

This experiment addresses Endothelial PAS domain-containing protein 1 (Homo sapiens) (UniProt Q99814). Put plainly: HIF reporter inhibition across pancreatic and renal lines – cell-based, luminescence, MIAPaCa-2, 786-0, panel, SAR follow-up (AID 652011). The note with it: MIAPaCa-2/PANC HIF reporter, luciferase luminescence, desferoxamine, overnight, HIF2a PANC, run 2; at 99 µM (top of the series). A digest of the protocol: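 Also added: desferoxamine added before compound. Dosing: compounds from 10 mM and 0.3125 mM stocks, 1% DMSO final. Timing: overnight seeding and compound exposure, 37 °C, 5% CO2, 10-min detection. Detection: luciferase luminescence with One-Glo reagent.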
For the compound `CCOc1ccc(-c2noc(CCC(=O)O)n2)cc1`, the inhibition is 109%.

`CNC(=O)CCc1nc(-c2ccc(C)cc2)no1`: the inhibition was 76.6%.

On to `CC(C)(C)c1ccc(-c2noc(CCC(=O)Nc3cccc([N+](=O)[O-])c3)n2)cc1`, for which the inhibition amounted to 86.3%.

For the compound `COc1ccccc1NC(=O)CCc1nc(-c2ccc(C(C)(C)C)cc2)no1`, the inhibition amounted to 123%.

For the compound `CC(C)CNC(=O)CCc1nc(-c2ccc(C(C)(C)C)cc2)no1`, the inhibition was determined as 65.5%.

Regarding `C=CCNC(=O)CCc1nc(-c2ccc(C(C)(C)C)cc2)no1`, the inhibition worked out at 82%.

For the compound `COc1cccc(NC(=O)CCc2nc(-c3ccc(C(C)(C)C)cc3)no2)c1`, the inhibition came out at 131%.

Consider `CC(C)(C)c1ccc(-c2noc(CCC(=O)NCC3CCCO3)n2)cc1` (stereo unspecified), for which the inhibition turned out to be 16.7%.

Turning to `CC(C)(C)NC(=O)CCc1nc(-c2ccccc2)no1`, the inhibition was -18.9%.

For `CCC(C)NC(=O)CCc1nc(-c2ccc(C(C)C)cc2)no1` (stereo unspecified), the inhibition came out at 38.4%.

As for `CNC(=O)CCc1nc(-c2ccc(Cl)cc2)no1`, the inhibition is -17.8%.

Consider `CCNC(=O)CCc1nc(-c2ccc(C(C)(C)C)cc2)no1`, for which the inhibition was 84.7% and 55.9%.

In the case of `CC(C)(C)c1ccc(-c2noc(CCC(=O)Nc3cccnc3)n2)cc1`, the inhibition came to 126%.

Take `CNC(=O)CCc1nc(-c2ccccc2)no1`: the inhibition was -73.5% and 30.8%.

On to `CC(C)c1ccc(-c2noc(CCC(=O)NC(C)(C)C)n2)cc1`, for which the inhibition amounted to 90%.

Take `O=C(O)CCc1nc(-c2ccccc2)no1`: the inhibition worked out at 45.4%.

Turning to `CCN(CC)C(=O)CCc1nc(-c2ccc(C(C)(C)C)cc2)no1`, the inhibition was 76.8% and 78.5%.

On to `CC(C)(C)c1ccc(-c2noc(CCC(N)=O)n2)cc1`, for which the inhibition is 124% and 92.8%.

As to `CCOc1ccccc1NC(=O)CCc1nc(-c2ccc(C(C)(C)C)cc2)no1`, the inhibition was 112%.

Take `CC(C)(C)c1ccc(-c2noc(CCC(=O)N3CCCCC3)n2)cc1`: the inhibition is 106%.

`CCc1ccc(-c2noc(CCC(=O)NC(C)CC)n2)cc1` (stereo unspecified): the inhibition was -30.6%.

Consider `O=C(CCc1nc(-c2ccccc2)no1)NC1CC1`, for which the inhibition was 56.6%.

As for `CCCCc1ccc(-c2noc(CCC(=O)NCC)n2)cc1`, the inhibition amounted to 9.61%.

In the case of `CN(C)C(=O)CCc1nc(-c2ccc(C(C)(C)C)cc2)no1`, the inhibition was 42.5% and -5.18%.

As to `CCCCc1ccc(-c2noc(CCC(=O)NC3CC3)n2)cc1`, the inhibition came to 16%.

Consider `CCNC(=O)CCc1nc(-c2ccc(OCC)cc2)no1`, for which the inhibition is -15.1%.

Consider `CCCCc1ccc(-c2noc(CCC(=O)NC)n2)cc1`, for which the inhibition is -4.31%.

In the case of `CCNC(=O)CCc1nc(-c2cccc(OC)c2)no1`, the inhibition is -12.7%.

Take `CNC(=O)CCc1nc(-c2ccc(C(C)C)cc2)no1`: the inhibition turned out to be 8.04%.

Consider `CCNC(=O)CCc1nc(-c2ccccc2C)no1`, for which the inhibition was -1.15%.

For the compound `CCc1ccc(-c2noc(CCC(=O)NC3CC3)n2)cc1`, the inhibition was -46.2%.

By inhibition is commonly meant the drop in the measured response relative to a control, in per cent.
